The values below come from ChEMBL document CHEMBL5252513, “Identification of a Benzoisoxazoloazepine Inhibitor (CPI-0610) of the Bromodomain and Extra-Terminal (BET) Family as a Candidate for Human Clinical Trials” (J Med Chem, 2016).

Calls of active or inactive are those of the source. The calls are words filed in the database; no cut-off is given here.

Data set [1] has as its target T1, Transcription intermediary factor 1-alpha (Homo sapiens, UniProt O15164).
T1 sequence (O15164 whole entry): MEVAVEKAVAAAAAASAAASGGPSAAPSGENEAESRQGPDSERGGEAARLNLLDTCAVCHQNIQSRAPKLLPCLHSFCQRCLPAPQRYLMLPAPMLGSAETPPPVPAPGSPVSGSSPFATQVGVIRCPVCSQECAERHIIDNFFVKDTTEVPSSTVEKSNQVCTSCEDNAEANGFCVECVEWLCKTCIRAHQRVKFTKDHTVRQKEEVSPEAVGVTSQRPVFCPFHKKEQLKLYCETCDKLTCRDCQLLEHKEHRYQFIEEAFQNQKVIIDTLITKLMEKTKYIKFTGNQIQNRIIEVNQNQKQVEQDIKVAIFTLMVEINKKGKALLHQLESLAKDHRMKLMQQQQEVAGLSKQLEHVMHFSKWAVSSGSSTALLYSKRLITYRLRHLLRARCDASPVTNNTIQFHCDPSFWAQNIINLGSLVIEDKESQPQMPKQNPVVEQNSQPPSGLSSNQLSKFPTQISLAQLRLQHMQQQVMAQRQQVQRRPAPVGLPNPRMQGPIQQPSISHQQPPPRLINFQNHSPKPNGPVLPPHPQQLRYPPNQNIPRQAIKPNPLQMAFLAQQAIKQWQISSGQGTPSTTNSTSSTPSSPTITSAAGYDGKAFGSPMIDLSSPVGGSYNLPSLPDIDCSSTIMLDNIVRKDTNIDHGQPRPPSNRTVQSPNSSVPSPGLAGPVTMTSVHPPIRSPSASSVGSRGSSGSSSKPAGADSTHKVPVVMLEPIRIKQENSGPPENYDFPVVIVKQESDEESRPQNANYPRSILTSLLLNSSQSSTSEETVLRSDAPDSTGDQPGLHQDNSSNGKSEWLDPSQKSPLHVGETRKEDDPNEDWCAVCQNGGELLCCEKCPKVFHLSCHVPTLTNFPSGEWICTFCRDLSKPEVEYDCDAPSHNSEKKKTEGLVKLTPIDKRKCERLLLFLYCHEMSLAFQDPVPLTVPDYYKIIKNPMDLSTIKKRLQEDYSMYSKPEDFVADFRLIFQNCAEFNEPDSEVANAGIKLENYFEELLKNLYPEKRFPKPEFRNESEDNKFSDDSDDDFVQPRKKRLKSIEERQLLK
Put plainly: Displacement of biotinylated JQ1 from TRIM24 bromodomain (unknown origin) incubated for 20 mins by AlphaLISA assay. For orientation: In Alpha technology, singlet oxygen from a donor bead excites a nearby acceptor bead.

Data set [2] is described as follows: Unbound AUC in mouse at 30 mg/kg,po. The class given is ADME, organism-based. Conditions: in vivo.
Data set [3] in a line: Unbound AUC in rat at 5 mg/kg,po. Conditions: in vivo. The class given is ADME, organism-based.
A short description of data set [4]: Intrinsic clearance in human liver microsomes. The class given is ADME, Microsome. The following applies: read-out: CLH. (In general: Microsomes from liver hold many membrane-bound enzymes, among them those of drug oxidation.)
The nature of data set [5]: Intrinsic clearance in dog liver microsomes. The class given is ADME, Canis lupus familiaris, Microsome. The following applies: read-out: CLH.
For data set [6], the target named is Bromodomain-containing protein 8 (Homo sapiens, UniProt Q9H0E9). As to the kind of experiment: Binding affinity to BRD8 bromodomain (unknown origin) incubated for 60 mins by TR-FRET assay.
Sequence of Bromodomain-containing protein 8 (Q9H0E9 whole entry, canonical isoform): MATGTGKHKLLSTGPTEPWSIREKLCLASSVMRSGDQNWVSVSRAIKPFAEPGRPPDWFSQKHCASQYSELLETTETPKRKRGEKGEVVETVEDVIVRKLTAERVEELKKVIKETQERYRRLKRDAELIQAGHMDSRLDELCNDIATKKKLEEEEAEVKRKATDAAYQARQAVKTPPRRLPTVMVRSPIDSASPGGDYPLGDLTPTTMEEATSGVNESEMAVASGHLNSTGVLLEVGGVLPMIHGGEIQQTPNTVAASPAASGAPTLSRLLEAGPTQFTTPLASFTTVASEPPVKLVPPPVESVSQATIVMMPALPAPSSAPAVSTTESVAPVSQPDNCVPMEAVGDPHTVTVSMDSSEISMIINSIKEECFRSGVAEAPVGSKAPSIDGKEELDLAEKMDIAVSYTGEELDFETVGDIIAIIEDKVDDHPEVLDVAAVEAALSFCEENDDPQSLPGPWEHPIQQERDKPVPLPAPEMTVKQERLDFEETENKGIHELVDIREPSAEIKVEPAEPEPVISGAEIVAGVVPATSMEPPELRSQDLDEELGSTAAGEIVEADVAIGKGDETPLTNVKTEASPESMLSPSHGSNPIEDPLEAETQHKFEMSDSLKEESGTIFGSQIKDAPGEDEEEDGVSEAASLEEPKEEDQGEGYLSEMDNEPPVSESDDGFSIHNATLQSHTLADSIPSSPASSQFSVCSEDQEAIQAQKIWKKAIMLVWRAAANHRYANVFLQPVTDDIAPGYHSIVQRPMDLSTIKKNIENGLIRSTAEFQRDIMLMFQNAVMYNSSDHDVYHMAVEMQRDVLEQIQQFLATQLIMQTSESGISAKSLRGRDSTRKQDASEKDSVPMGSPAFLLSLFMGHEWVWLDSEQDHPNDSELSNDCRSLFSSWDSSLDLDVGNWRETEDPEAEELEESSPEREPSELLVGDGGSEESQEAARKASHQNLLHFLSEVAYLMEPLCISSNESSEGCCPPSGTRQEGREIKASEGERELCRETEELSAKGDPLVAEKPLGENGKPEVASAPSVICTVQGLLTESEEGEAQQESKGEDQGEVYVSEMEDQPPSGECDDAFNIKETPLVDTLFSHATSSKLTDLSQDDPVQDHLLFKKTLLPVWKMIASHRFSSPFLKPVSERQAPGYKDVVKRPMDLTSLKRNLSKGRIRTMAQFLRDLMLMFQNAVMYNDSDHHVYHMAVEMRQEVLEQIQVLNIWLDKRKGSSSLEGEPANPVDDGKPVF
In data set [7] the test system is Cytochrome P450. As to the kind of experiment: Inhibition of CYP450 (unknown origin) at 10 uM. The following applies: human. The class given is ADME, protein assay. In a few lines: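 Cytochrome P450 activity tested with compound at 10 µM against a number of common isoforms; time-dependent inhibition also assessed.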
The test system of data set [8] is MV4-11. As to the kind of experiment: In vivo inhibition of BRD4 in human MV4-11 cells xenografted in BALB/c mouse assessed as reduction in cellular MYC mRNA expression level in plasma at 15 mg/kg,sc BID and measured at 4 hrs by PCR anlaysis. The class given is functional, organism-based. In a few lines: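 Pharmacodynamic study in MV-4-11 AML mouse xenograft. Dosing was 15 mg/kg subcutaneous twice daily. At 4, 8 and 12 h after the second dose, MYC mRNA was measured against vehicle, and compound levels were measured in plasma and tumor. Free plasma concentration was estimated alongside total levels.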

Data set [9] concerns MV4-11. Put plainly: Antitumor activity against human MV4-11 cells xenografted in BALB/c mouse assessed as tumor growth inhibition at 30 mg/kg,po BID for 28 days. The class given is functional. Conditions: MV4-11, 672 h, time 28 day, read-out: TGI. In a few lines: (§1)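 Single-agent efficacy in MV-4-11 AML mouse xenograft. Tumor volume (mm3) and percent body-weight change were tracked over the treatment days.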
(In xenograft studies the graft and the host belong to different species.)

The subject of data set [10] is MV4-11. As to the kind of experiment: Antitumor activity against human MV4-11 cells xenografted in BALB/c mouse assessed as tumor growth inhibition at 60 mg/kg,po QD for 28 days. The class given is functional. The following applies: MV4-11, 672 h, time 28 day, read-out: TGI. Summed up: as §1
Data set [11] can be described thus: Toxicity in rat assessed as hypocellularity of bone marrow with associated anemia and thrombocytopenia at 2 to 20 mg/kg,po QD consecutive for 14 days followed by 2 weeks recovery period. The following applies: in vivo, 336 h, dose 2-20 mg/kg, time 14 day. The class given is organism-based. Summed up:
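Oral suspension given once daily for 14 consecutive days (rat 2, 6, 20 mg/kg; dog 2, 4, 6 mg/kg) in dose range-finding and GLP repeat-dose studies, GLP arms with an added 2-week recovery period; histopathology and clinical pathology findings recorded.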

With `Cc1noc2c1-c1ccccc1C(c1ccc(Cl)cc1)=N[C@H]2CC(N)=O` [PELABRESIB], the IC50 – broadly, the concentration that inhibits the measured activity by half – in data set [1] is more than 20 µM; in data set [6], more than 15 µM. The fAUC worked out at 3 µM·h in data set [2] and 0.64 µM·h in [3]. For the same molecule, the predicted hepatic clearance was 10 mL/min/kg in [4] and 20 mL/min/kg in data set [5]. For the same molecule, the “inhibition (INH)” value in data set [7] is reported as “Not Active”. In addition, the inhibition entry in [8] was “Active”. The inhibition in vivo at 30 mg/kg in data set [9] was determined as 80%. Further, in data set [10], the inhibition in vivo at 60 mg/kg is 74%. The Activity result in data set [11] is recorded as “Toxic”.
